# Screening results (PubChem)
# MrgX1 PAM – allosterically activates human MrgX1 receptor signaling; Q96LB2; B-score at 10 µM; AID 588675; MrgX1-HEK293, Fluo-4 calcium flux, FDSS; stronger effect = higher value; 0.63% of 310,000 active;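 active means plate-corrected calcium response at least 3 library SD above typical, normal starting fluorescence, not activating the receptor alone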;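 further: compound read alongside a low EC10 to EC30 dose of BAM8-22 agonist; peak minus trough fluorescence over baseline measured at the second addition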
# Target sequence (Q96LB2 whole entry, looked up): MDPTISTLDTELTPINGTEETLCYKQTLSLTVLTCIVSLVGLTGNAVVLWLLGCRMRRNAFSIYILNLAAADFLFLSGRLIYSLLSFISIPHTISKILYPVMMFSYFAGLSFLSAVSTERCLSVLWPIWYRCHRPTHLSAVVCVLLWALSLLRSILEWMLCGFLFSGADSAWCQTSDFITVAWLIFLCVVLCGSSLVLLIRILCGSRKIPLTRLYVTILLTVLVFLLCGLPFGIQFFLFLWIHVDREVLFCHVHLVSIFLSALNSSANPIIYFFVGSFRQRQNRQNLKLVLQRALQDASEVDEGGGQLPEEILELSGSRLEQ
# MrgX1 antag – blocks BAM8-22 activation of human MrgX1 receptor. Q96LB2. MRGX1-HEK293 calcium flux, Fluo-4, BAM8-22 antagonism; stronger effect = lower value. B-score at 10 µM. 1.3% of 310,000 active;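 active means calcium-response B-score plate-corrected more than 3 library SD below zero, starting fluorescence within 5 deviations, no agonist response on first addition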;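 further: peak minus trough fluorescence over baseline after final BAM8-22 challenge near maximal dose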
# RGS4 act – potentiators or activators of RGS4; AID 463111; HEK293 M3R/inducible RGS4, carbachol calcium flux Fluo4; stronger effect = lower value; B-score at 10 µM; 0.92% of 310,000 active;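 active means B-score of the integrated calcium signal more than 4 SD below the library mean, with starting fluorescence not abnormally high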;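 further: negative B-score means reduced calcium response which marks RGS4 activation or potentiation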
#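 Test system: HEK293 cells with stable M3R and inducible RGS4; also added: carbachol at ECmax as muscarinic agonist stimulus; schedule: dye loading 30 min 37 °C, buffer rest 30 min RT; technique: kinetic calcium fluorescence imaging with Fluo4-AM dye, 2 µM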
# RGS4 inh – human RGS4 inhibition | P49798 | HEK293 M3R/RGS4 inducible, Fluo-4 calcium flux; stronger effect = higher value; triggered by carbachol at its EC20 | B-score at 10 µM | 0.45% of 310,000 active | AID 463165;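 active means B-score, a plate-corrected calcium signal, over three deviations above library mean, with baseline fluorescence within five deviations of library mean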;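 further: RGS4 expression induced by doxycycline in cells with stable M3 receptor; B-score is computed from the integrated fluorescence ratio over baseline after carbachol; higher B-score means a larger calcium signal and so more RGS4 inhibition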
# Target sequence (P49798 whole entry, looked up): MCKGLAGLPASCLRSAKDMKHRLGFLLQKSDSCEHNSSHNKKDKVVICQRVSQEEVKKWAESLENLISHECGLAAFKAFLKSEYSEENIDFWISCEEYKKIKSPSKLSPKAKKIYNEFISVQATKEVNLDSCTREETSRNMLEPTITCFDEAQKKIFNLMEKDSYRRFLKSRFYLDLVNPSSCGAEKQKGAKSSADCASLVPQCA
# MrgX1 ag – agonists of human MrgX1 receptor; Q96LB2; MrgX1-HEK293 cells, Fluo-4 calcium fluorescence, agonist mode; stronger effect = higher value; B-score at 10 µM; 0.44% of 310,000 active; AID 588627;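 active means calcium response B-score plate-corrected fluorescence ratio at least 3 library SD, with starting fluorescence B-score inside 5 SD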
#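 Test system: HEK293 cells stably expressing human MrgX1 receptor; Input: fifteen thousand cells per well; Dosing: compound delivered in addition one of three; Schedule: overnight seeding, then 1 h dark dye loading; Technique: Fluo-4 NW calcium fluorescence; Measure: B-scored fluorescence response ratio; Controls: positive and negative controls per plate.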
# RGS4 block valid – RGS4 inhibitor validation; shares compounds with RGS4 inh; 65% of 1,700 active; AID 492999; HEK293 M3R/RGS4, carbachol calcium Fluo-4 fluorescence; carbachol added at its EC20; 0 = buffer wells, 100 = carbachol control; calcium response, % at 10 µM;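 active means duplicate-averaged calcium response above the buffer-only control mean plus 5 SD of those controls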;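 further: integrated fluorescence ratio F max minus min over baseline F0; higher response in RGS4-induced cells means RGS4 inhibition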
# M3R Ca ctr – checks RGS4 inhibitor effects in non-induced HEK293 M3R cells | 20% of 1,900 active | carbachol calcium Fluo-4; submaximal (EC20) carbachol stimulus; buffer wells 0%, carbachol control wells 100% | AID 493000 | shares compounds with RGS4 inh | activity (percent), % at 10 µM; call rule not given here;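 further: RGS4 induction absent so cells express M3R without RGS4; higher means more calcium signal and flags a non-specific hit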
# RGS4 inh ctr2 – signal in non-induced cells without carbachol, RGS4 inhibitor counter-screen; calcium response (agonist-mode artifact), % at 10 µM; shares compounds with RGS4 inh; HEK293 M3R/RGS4 non-induced, Fluo-4 calcium, no carbachol; normalised: buffer wells 0%, carbachol wells 100%; 22% of 1,900 active; AID 493001;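 active means duplicate-averaged calcium rise in uninduced cells above buffer wells' mean plus 5 SD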
# Numbers without * were called inactive; i = inactive; x = not tested or not shown. A selection: hits, their analogues and other compounds. The true share with any hit is near 3.5%.
SMILES,MrgX1 PAM,MrgX1 antag,RGS4 act,RGS4 inh,MrgX1 ag,RGS4 block valid,M3R Ca ctr,RGS4 inh ctr2
Cc1cccc(NCC(=O)N/N=C\c2cccc(Oc3ccccc3)c2)c1,i,i,i,i,i,x,i,i
Cc1cc(N(CCO)CCO)ccc1C(c1ccc(N(CCO)CCO)cc1C)c1ccccc1Cl,i,i,i,5.99*,i,16.5%*,i,25.0%*
CCOc1ccc(NC(=O)C2C3CCC4C(CCC32)C4(Cl)Cl)cc1 (stereo unspecified),i,i,i,i,i,x,x,x
CCOc1cc(C(=O)NCc2ccccc2)ccc1OCC(=O)N1CCOCC1,i,i,i,i,i,x,x,x
COC(=O)[C@H](Cc1ccccc1)NC(=O)c1ccc2ccccc2n1,i,i,i,i,i,x,x,x
COc1ccc(CCNc2nc(C)nc3c2nnn3Cc2ccccc2)cc1,i,i,i,i,i,x,x,x
O=C1NC[C@@H](Cc2cccc3ccccc23)N(CCC23CC4CC(CC(C4)C2)C3)C1=O,i,i,i,4.84*,i,11.5%*,32.0%*,i
Cc1cccc(C)c1NC(=O)CN(C)C(=O)Cc1cccc(C(F)(F)F)c1,i,i,i,i,i,x,x,x
COc1ccc(CNC(=O)CCNS(=O)(=O)c2ccc(C)cc2)cc1,i,i,i,i,i,i,i,i
COC(=O)c1sc(-c2ccc(Cl)cc2)cc1NC(=O)c1ccccc1C(=O)O,i,i,i,i,i,x,x,x
CCn1c(C)c(C(C)=O)c(N2CCN(c3ccccn3)CC2)nc1=S,i,i,i,i,i,x,x,x
COc1ccc(C(C(N)=O)c2ncc(C(F)(F)F)cc2Cl)cc1OC (stereo unspecified),i,i,i,i,i,x,x,x
CC(=O)Nc1ccc(S(=O)(=O)Nc2ccc(S(=O)(=O)N3CCCC3)cc2)cc1,i,i,i,i,i,x,x,x
C=CCNC(=S)NNc1nc2c(c(=O)[nH]1)C1(CCCC1)Cc1ccccc1-2,i,i,i,9.83*,i,22.0%*,i,i
COc1ccc(/C=N/NC(=O)C(=O)N2CCCC2)cc1OC,i,i,i,i,i,x,x,x
CCN(CC)CCOC(=O)C1(c2ccc([N+](=O)[O-])cc2)CCCC1,i,i,x,x,i,x,x,x
CC(NS(=O)(=O)c1ccc(OCC(=O)NCc2ccncc2)cc1)c1ccccc1 (stereo unspecified),i,i,i,i,i,x,x,x
CCOC(=O)c1c(-c2ccc(C)o2)csc1NC(=O)CSc1nnc(C)s1,i,i,i,i,i,i,i,i
COC(=O)c1ccc(OC)c(OC)c1Cl,i,i,i,5.81*,i,5.5%*,i,i
Cc1ccc(NCC(=O)N/N=C/c2cc(O)ccc2[N+](=O)[O-])cc1,i,i,i,5.16*,i,i,i,i
COc1ccc(-c2cc(=O)oc3c(C)c(OC(C)C(=O)NCc4ccccn4)ccc23)cc1 (stereo unspecified),i,i,i,i,i,x,x,x
CCOC(=O)C1(CCOc2ccccc2)CCN(Cc2ccc(OCC)c(CO)c2)CC1,i,i,i,i,i,x,x,x
O=C(O)CCCN1C(=O)/C(=C\c2ccc(-c3nc4ccccc4s3)o2)SC1=S,i,-7.98*,-7.86*,20.6*,i,13.5%*,i,125.5%*
O=c1[nH]c(NNC(=S)NCc2ccccc2)nc2c1C1(CCCCC1)Cc1ccccc1-2,i,i,i,12.6*,i,30.0%*,i,i
COc1ccc(Cl)cc1NC(=O)CN(C)C(=O)c1ccc(N2CCCCC2)c([N+](=O)[O-])c1,i,i,i,i,i,x,x,x
SMILES,MrgX1 PAM,MrgX1 antag,RGS4 act,RGS4 inh,MrgX1 ag,RGS4 block valid,M3R Ca ctr,RGS4 inh ctr2
CC(=O)NNC(=O)c1[nH]c2ccc(Cl)cc2c1-c1ccccc1,i,i,i,i,i,x,x,x
COc1ccc(C(=O)N/N=C/c2ccc(OC)c(CN3CCc4cc(OC)c(OC)cc4C3C)c2)cc1 (stereo unspecified),i,i,i,i,i,x,x,x
Cc1ccc(NS(=O)(=O)c2ccc(NC(=O)CN(c3cc([N+](=O)[O-])ccc3C)S(C)(=O)=O)cc2)c(C)c1,i,i,i,8.64*,i,23.0%*,i,i
O=C(NCc1ccco1)C1CCN(S(=O)(=O)c2cccc([N+](=O)[O-])c2)CC1,i,i,i,i,i,x,x,x
O=C(/C=C/NNC(=O)c1ccc(Cl)cc1)c1ccccc1,i,i,i,6.12*,i,i,i,i
O=C1c2[nH]nc(-c3ccccc3O)c2C(c2ccc(F)cc2)N1Cc1ccco1 (stereo unspecified),i,i,i,9.04*,i,19.5%*,i,i
Cc1c(NC(=O)c2cccnc2C(=O)O)cccc1C(=O)O,i,i,i,i,i,x,x,x
COC(=O)C1=C(CS(=O)(=O)c2ccc(OC)c(OC)c2)NC(=O)NC1c1ccc(O)c(OC)c1 (stereo unspecified),i,i,i,19.3*,i,6.0%*,i,i
CCOC(=O)Nc1ccc2c(c1)N(C(=O)CCN1CCN(C)CC1)c1ccccc1S2,i,i,i,i,i,x,x,x
O=C(Cc1n[nH]c(=O)c2ccccc12)OCC(=O)c1ccccc1Cl,i,i,i,i,i,x,x,x
CC(C)C(CCNC1CCN(C)CC1)c1ccc(Cl)cc1 (stereo unspecified),i,i,i,i,i,x,x,x
CN1CCN(CC/C=C2/c3ccccc3Sc3ccc(S(=O)(=O)N(C)C)cc32)CC1,i,i,i,i,i,x,x,x
Cc1cc(=O)oc2c3c(cc(OCC(=O)N[C@@H](Cc4ccccc4)C(=O)O)c12)OC(C)(C)CC3,i,i,i,i,i,x,x,x
Cc1ccc(-n2ncc3c(SCc4cccnc4)ncnc32)c(C)c1,x,x,i,i,x,x,x,x
